Experiments:
Cathepsin D = Cathepsin D (Homo sapiens, UniProt P07339); assay: Compound was tested for the inhibitory activity against human liver cathepsin D
Procedure, shortened: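 Human liver cathepsin D, 0.7 nM final, in 0.1 M formic acid buffer pH 3.7. […] Fluorescence (ex 336/em 490 nm) followed over time. Ki obtained by nonlinear fit to the Williams–Morrison tight-binding equation.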

Plasmepsin II = Plasmepsin II (Plasmodium falciparum, UniProt P46925); assay: Inhibitory activity against plasmepsin-2
Chain of Plasmepsin II (P46925 whole entry): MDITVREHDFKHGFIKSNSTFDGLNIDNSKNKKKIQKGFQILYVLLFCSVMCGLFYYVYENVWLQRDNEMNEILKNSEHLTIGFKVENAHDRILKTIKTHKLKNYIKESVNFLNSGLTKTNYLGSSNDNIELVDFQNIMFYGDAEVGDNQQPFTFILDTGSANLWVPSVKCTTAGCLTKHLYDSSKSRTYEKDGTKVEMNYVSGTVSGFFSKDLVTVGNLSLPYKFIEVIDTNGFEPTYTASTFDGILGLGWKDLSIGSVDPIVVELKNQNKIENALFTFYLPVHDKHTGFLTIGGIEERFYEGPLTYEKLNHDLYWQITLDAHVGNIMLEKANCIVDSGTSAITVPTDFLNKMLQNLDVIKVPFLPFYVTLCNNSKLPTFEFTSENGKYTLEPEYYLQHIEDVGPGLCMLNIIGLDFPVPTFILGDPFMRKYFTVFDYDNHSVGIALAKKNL
Procedure, shortened: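 Activated Plm II proenzyme, 0.6–0.7 nM final, in 0.1 M sodium acetate pH 5.0 with 10% glycerin and 0.01% Tween-20. Inhibitor in DMSO, preincubated 4.5 min at 25 °C, then DABCYL/EDANS fluorogenic peptide substrate added (Km 0.75 μM). Fluorescence (ex 336/em 490 nm) followed over time. Five to six inhibitor concentrations, duplicate or triplicate. Ki by Williams–Morrison nonlinear fit.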

Chain of Cathepsin D (P07339 65-162 limits assumed): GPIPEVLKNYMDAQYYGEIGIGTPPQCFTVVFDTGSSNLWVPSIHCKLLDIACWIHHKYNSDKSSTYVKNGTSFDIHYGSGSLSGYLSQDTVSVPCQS
Chain of Cathepsin D (P07339 169-412 limits assumed): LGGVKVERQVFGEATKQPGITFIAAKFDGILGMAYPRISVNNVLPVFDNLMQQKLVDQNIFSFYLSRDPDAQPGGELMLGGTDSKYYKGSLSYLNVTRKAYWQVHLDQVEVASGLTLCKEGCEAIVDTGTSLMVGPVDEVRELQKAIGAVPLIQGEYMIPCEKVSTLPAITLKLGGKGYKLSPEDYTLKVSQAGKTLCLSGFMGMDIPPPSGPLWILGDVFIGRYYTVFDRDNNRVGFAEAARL

| SMILES | Ki (Cathepsin D) [nM] | Ki (Plasmepsin II) [nM] |
| --- | --- | --- |
| CC(=O)N1CCC(C(=O)N(CCc2ccc3c(c2)OCO3)C[C@H](O)[C@H](Cc2ccccc2)NC(=O)COc2cccc(Cl)c2)CC1 | 1.9 | 4 |
| CN1CCC(C(=O)N(CCc2ccc3c(c2)OCO3)C[C@H](O)[C@H](Cc2ccccc2)NC(=O)COc2cccc(Cl)c2)CC1 | 5.8 | 2 |
| Cc1ccc(C)c(OCC(=O)N[C@@H](Cc2ccccc2)[C@@H](O)CN(CCc2ccc3c(c2)OCO3)C(=O)CCN2C(=O)c3ccccc3C2=O)c1 | – | 300 |
| COc1cc(C(=O)N[C@@H](Cc2ccccc2)[C@@H](O)CN(CCc2ccc3c(c2)OCO3)C(=O)C2CCN(C(C)=O)CC2)cc(OC)c1OCc1ccccc1 | 4.3 | 4.8 |
| COc1ccc(CCN(C[C@H](O)[C@H](Cc2ccccc2)NC(=O)COc2cccc(Cl)c2)C(=O)C2CCN(C)CC2)cc1 | 9.8 | 2 |
| COc1ccc(CCN(C[C@H](O)[C@H](Cc2ccccc2)NC(=O)c2cc(OC)c(OCc3ccccc3)c(OC)c2)C(=O)C2CCN(C)CC2)cc1 | 58 | 4.1 |
| O=C(COc1cccc(Cl)c1)N[C@@H](Cc1ccccc1)[C@@H](O)CN(CCc1ccc2c(c1)OCO2)C(=O)CCN1C(=O)c2ccccc2C1=O | – | 220 |
| COc1ccc(CCN(C[C@H](O)[C@H](Cc2ccccc2)NC(=O)COc2cccc(Cl)c2)C(=O)C2CCNCC2)cc1 | 63 | 4.3 |
| CC(=O)N1CCC(C(=O)N(CCc2ccc3c(c2)OCO3)C[C@H](O)[C@H](Cc2ccccc2)NC(=O)CNc2cccc(Cl)c2)CC1 | 1.3 | 3 |
| COc1ccc(CCN(C[C@H](O)[C@H](Cc2ccccc2)NC(=O)c2cc(OC)c(OCc3ccccc3)c(OC)c2)C(=O)C2CCNCC2)cc1 | 71 | 9 |
| COc1cc(C(=O)N[C@@H](Cc2ccccc2)[C@@H](O)CN(CCc2ccc3c(c2)OCO3)C(=O)CCN2C(=O)c3ccccc3C2=O)cc(OC)c1OCc1ccccc1 | – | 100 |

— ChEMBL document CHEMBL1132121, “Potent, low-molecular-weight non-peptide inhibitors of malarial aspartyl protease plasmepsin II” (J Med Chem, 1999)
